# VLA-4 inh: inhibition in a human VLA-4 binding assay; VLA-4 expressing cells, ligand binding flow cytometry; P13612; 0.2% of 330,000 active; inhibition, % (about 7 µM as worked out from the volumes in the protocol); AID 2557; in the data active = inhibition above about 50%
# Target sequence (P13612 whole entry, looked up): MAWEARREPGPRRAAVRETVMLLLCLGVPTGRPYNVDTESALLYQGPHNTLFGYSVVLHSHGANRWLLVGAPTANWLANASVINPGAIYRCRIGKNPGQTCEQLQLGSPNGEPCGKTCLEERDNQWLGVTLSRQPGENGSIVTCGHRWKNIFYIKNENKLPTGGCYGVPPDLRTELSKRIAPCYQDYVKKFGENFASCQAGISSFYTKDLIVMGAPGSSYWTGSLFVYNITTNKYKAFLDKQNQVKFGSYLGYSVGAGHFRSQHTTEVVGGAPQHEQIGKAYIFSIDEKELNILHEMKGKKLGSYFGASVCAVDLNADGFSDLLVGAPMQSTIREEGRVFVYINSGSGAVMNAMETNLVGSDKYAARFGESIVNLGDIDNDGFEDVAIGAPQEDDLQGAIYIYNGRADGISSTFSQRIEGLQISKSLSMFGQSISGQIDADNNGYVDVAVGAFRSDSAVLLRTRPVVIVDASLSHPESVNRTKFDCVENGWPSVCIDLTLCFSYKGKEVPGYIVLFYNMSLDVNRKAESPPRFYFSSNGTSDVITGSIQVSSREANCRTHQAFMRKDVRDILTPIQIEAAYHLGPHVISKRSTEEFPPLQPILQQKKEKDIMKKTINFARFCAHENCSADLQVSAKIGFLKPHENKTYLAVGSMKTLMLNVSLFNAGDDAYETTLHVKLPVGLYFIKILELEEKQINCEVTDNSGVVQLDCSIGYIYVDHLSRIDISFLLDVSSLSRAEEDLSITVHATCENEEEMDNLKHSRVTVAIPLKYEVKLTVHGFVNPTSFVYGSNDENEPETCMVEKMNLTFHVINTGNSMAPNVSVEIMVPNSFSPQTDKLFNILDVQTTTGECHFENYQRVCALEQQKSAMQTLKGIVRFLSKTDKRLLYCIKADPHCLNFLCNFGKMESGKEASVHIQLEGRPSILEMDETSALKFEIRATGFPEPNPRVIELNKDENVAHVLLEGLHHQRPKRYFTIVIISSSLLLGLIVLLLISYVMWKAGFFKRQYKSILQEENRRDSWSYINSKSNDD
# Rce1 inh: inhibitors of yeast Ras-converting enzyme. Q03530. yeast membranes, quenched prenylated peptide cleavage fluorescence. calls only. 0.27% of 290,000 active. AID 2563;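 active = fall in fluorescence gain of 50% or more versus controls, with final raw signal at or below 3038400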;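 also: plate controls were neutral control wells for no effect and wells lacking membranes for full effect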
# TAAR1 antagonist: human TAAR1 antagonism | Q96RJ0 | CHO RD-HGA16 TAAR1, Fluo-8 calcium fluorescence, antagonist | inhibition, % at 3 µM | 1.5% of 360,000 active;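 active = inhibition above a per-plate cutoff, the mean inhibition of test compounds on that plate plus 3 SD, cut at about 49% in these data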;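 also: 0% = DMSO plus EC80 beta-PEA response and 100% = DMSO alone without agonist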
#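 Material: RD-HGA16 CHO cells with stable hTAAR1 and Gα16; Dosing: single nominal final test compound concentration of 3 µM; Schedule: seeding 17-24 h prior, 75-min 37 °C, 30-min RT dye loading; Detection: kinetic Fluo-8 calcium fluorescence measurement; Measure: % inhibition from peak post-agonist over basal fluorescence ratio; Benchmarks: vehicle and agonist controls.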
# TAAR1 ag: human TAAR1 agonism; Q96RJ0; CHO RD-HGA16 TAAR1, Fluo-8 calcium fluorescence; vehicle wells 0%, saturating PEA agonist 100%; activation, % at 3 µM; 0.99% of 360,000 active;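 active = activation above the mean activation of all test compounds in the run plus 3 SD, cut at about 38% in these data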
#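 test system = CHO RD-HGA16 cells carrying human TAAR1 plus Gα16 | schedule = 17-24 h seeding, 75 min 37 °C dye, 30 min RT | compound dosing = 3 µM single concentration | control set = DMSO and PEA EC100 | replicates = n 1 | signal = Fluo-8 fluorescence, 5 s baseline then 140 s kinetic read | measure = percent activation vs PEA EC100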
# Platelet DG rel: modulates dense granule release in human platelets. human platelet-rich plasma, SFLLRN dense granule ATP release, luminescence. inhibition, %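 (compounds screened at 7.5 µM in platelet-rich plasma)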. 0.22% of 300,000 active;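 active = mean replicate score, as percent of positive control, at or above 50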
# Active calls of the source: *; i = inactive; / = no result given; + = active, no number. In the library only some 2.6% were active in any assay of this set; here they are far more common.
SMILES,VLA-4 inh,Rce1 inh,TAAR1 antagonist,TAAR1 ag,Platelet DG rel
CCN(Cc1ccc2c(c1)OCCO2)C(=O)CSc1nc(C)nc2sc(C)c(C)c12,-17.9,/,59.5*,4.3,/
CCN(CC)Cc1c(O)ccc2c(=O)c(-c3ccccc3OC)coc12,21.0,+,-27.0,2.2,-4.7
Cc1cc(C)cc(NC(=O)c2cccc(N3C(=O)C4C5C=CC(C5)C4C3=O)c2)c1 (centres undefined),/,i,-22.6,-0.2,-4.0
COc1ccc(CNC(=O)CC2C(=O)NCCN2C2Cc3ccccc3C2)cc1 (centres undefined),7.6,i,-12.4,20.0,9.1
NC(=O)c1ccsc1NC(=O)c1ccc2c(c1)CCCC2,26.5,i,23.8,-1.4,22.4
CCOC=C1C(=O)N(C(C)=O)c2cc(OC)c(OC)cc21,/,/,2.4,-0.1,/
CCOC(=O)c1cc2cc([N+](=O)[O-])ccc2oc1=O,15.4,i,-14.6,-3.4,58.6*
Cc1ccc(C(=O)N2N=C(c3ccccc3O)CC2c2ccccc2)cc1 (centres undefined),-4.5,+,-5.3,-2.4,8.5
O=C(C1CCN(S(=O)(=O)c2cccc3nsnc23)CC1)N1CC=C(c2ccccc2)CC1,26.8,i,56.1*,12.9,-0.2
COc1ccc(-c2oc3ccc(N4CCOCC4)cc3c2/C=C/c2ccc(OC)c(OC)c2)cc1,6.4,+,18.9,0.7,3.5
COc1cccc(CNC(=O)[C@@H]2CCCN2C(=O)[C@H]2CCCCN2C(=O)c2ccc(Cl)cc2)c1,/,/,-10.2,5.6,/
COc1ccc2nc(NC(=O)CS(=O)(=O)c3ccc(C)cc3)sc2c1,10.6,i,43.4,4.9,2.9
CC1(C)C(=O)Nc2ccccc2N1C(=O)COC(=O)c1cc(S(C)(=O)=O)ccc1Cl,/,/,25.4,4.6,/
N/C(=N\OC(=O)c1ccc2c(c1)OCO2)c1cccc([N+](=O)[O-])c1,9.5,i,4.1,2.2,8.5
CC1(C)Cc2c(cnn2-c2cccc(F)c2)C(NC(=O)CSc2ccncc2)C1 (centres undefined),18.1,i,-2.2,0.1,33.2
CCc1cccc(OCC(=O)Nc2ccc(C)c(S(=O)(=O)N3CCCCCC3)c2)c1,-2.0,i,50.1*,3.6,-5.1
C/C(=N\NC(=O)c1ccc(Br)cc1)c1cccc(NC(=O)c2cccnc2)c1,2.9,+,12.2,0.2,4.5
CCc1cc(=O)oc2c3c(cc(OCC(=O)NCCCC(=O)O)c12)OC(C)(C)CC3,5.8,+,-5.7,0.2,-0.7
COc1cccc(OC)c1C(=O)Nc1ccc(Br)c(C(=O)c2ccccc2)c1,-1.0,i,52.9*,-0.9,14.5
CSc1nc(N)nc2c1ncn2C1OC(CO)CC1O (centres undefined),/,/,7.3,1.1,/
COc1ccc(CN(C)C(=O)C(Cc2ccccc2)NC(=O)c2ccccc2)c(OC)c1OC (centres undefined),/,/,53.7*,10.3,/
COC(=O)[C@]12CCCCC=C1N(Cc1cccc3ccccc13)C(=O)[C@H](CC(=O)NCCC(C)C)C2,/,/,61.6*,9.4,/
CC[C@@H]1C=C(C(=O)O)[C@H](c2ccc(Br)cc2)N1S(=O)(=O)c1ccc(C)cc1,29.3,/,-13.9,-0.8,/
COc1ccc(C2C(C(=O)Nc3ccccc3)=C(C)Nc3nc(CCCO)nn32)cc1 (centres undefined),8.7,i,4.6,12.2,-1.7
CCO[C@@H]1OC(C(=O)N2CCN(Cc3ccc4c(c3)OCO4)CC2)=C[C@H](c2ccc(Br)cc2)[C@H]1CCCO,-4.9,i,48.8*,11.7,-5.7
SMILES,VLA-4 inh,Rce1 inh,TAAR1 antagonist,TAAR1 ag,Platelet DG rel
COc1ccc(NC(=O)c2nc(S(=O)(=O)Cc3cccc(C)c3)ncc2Cl)c(OC)c1,16.8,i,-0.6,-0.3,15.0
CN1/C(=C\C(=O)c2ccco2)C(C)(C)c2ccccc21,i,i,57.5*,1.8,2.9
COc1ccc(-c2cccc3c4c([nH]c23)[C@@H]2C[C@H]3[C@@H](C(=O)N2CC4)[C@H](C)ON3C)cc1,/,/,2.5,1.9,/
Clc1ccccc1Nc1nnc(-c2ccncc2)s1,5.4,i,-18.0,1.2,68.8*
COc1ccc(-c2csc(NC(=O)c3ccc(S(C)(=O)=O)cc3)n2)cc1,-6.4,i,52.9*,26.5,-0.2
COC(=O)[C@@]12C[C@@H](CC(=O)NCc3ccc(OC)c(OC)c3)C(=O)N(Cc3ccc4c(c3)OCO4)C1=CCC(C)(C)C2,/,/,-14.7,-0.2,/
COc1ccc(C(=O)Nc2cccc(/C=C(\CCC(=O)O)c3nc4ccccc4s3)c2)cc1,-5.0,i,51.6*,12.6,10.0
COCC(=O)N(C)C[C@@H]1Oc2cc(-c3ccc(F)cc3)ccc2S(=O)(=O)N([C@H](C)CO)C[C@H]1C,/,/,10.5,8.5,/
CCc1ccc(OCCNc2cc(N3CCNC(C)C3)ccc2[N+](=O)[O-])cc1 (centres undefined),-1.8,/,8.5,43.4*,/
COCCNC(=O)c1cccc2c(-c3cnn(C)c3)coc12,/,/,-16.6,1.9,/
O=C(c1cc2c(ccc3ccccc32)oc1=O)N1CCCC1,17.1,i,5.2,4.8,-0.2
O=C(Cc1ccc(Cl)cc1)NC1CCCCCC1,15.5,i,-12.6,2.0,-7.9
CCOc1ccc(OCCCC(=O)Nc2cc(Cl)ccc2-n2cncn2)cc1,7.2,/,57.9*,14.7,/
C=CCC[C@H](CCCCC)OC(=O)/C=C/[C@@H](O)[C@H](O)C[C@@H](O)CC=C,/,/,-29.6,-1.6,/
Cc1ccc(NC(=O)c2ncn(CCCNCC(C)c3ccccc3)n2)cc1C (centres undefined),/,/,-4.2,8.2,/
C=CCN1C(=O)/C(=C2/Sc3ccccc3N2C)SC1=Nc1ccccc1C,-6.7,i,2.9,1.1,11.3
O=C(Cc1ccccc1)NCc1ccc(-n2cccc2)cc1,5.0,/,12.7,37.9*,3.9
CC(=O)N(CN1C(=O)c2ccccc2C1=O)c1ccccc1,-16.6,i,-4.4,5.0,0.0
CCCC(=O)Nc1cccc(NC(=O)c2ccccc2Br)c1,11.2,i,1.7,0.2,85.6*
CC1CN(C(=O)c2ccccc2C(=O)c2ncc[nH]2)CC(C)O1 (centres undefined),-6.0,i,-25.1,39.8*,9.6
CC(C)Cn1c(=S)[nH]c2cc(C(=O)NCc3ccccc3F)ccc2c1=O,-1.1,/,16.9,7.9,/
Cc1[nH]c2ccccc2c1C(=O)CSc1nc2ccccc2c(=O)n1CCCN1CCOCC1,-7.3,i,71.3*,47.5*,3.2
CN(C)c1ccc(/C=N/NC(=O)CNC(=O)c2ccco2)cc1,14.8,+,23.8,1.4,-16.7
c1ccc(C2Nc3ccccc3Oc3ccccc32)cc1 (centres undefined),-1.4,i,14.4,39.5*,2.1
O=C(Nc1sc2c(c1C(=O)c1ccc(Cl)cc1)CCCC2)c1cccnc1,3.1,+,-14.6,7.4,-0.7
CC(Cc1n[nH]c(=S)n1N)c1ccccc1 (centres undefined),0.0,i,2.1,1.2,4.7

# Screens (PubChem)
